Test results: ChEMBL document CHEMBL1123309, “Esters and lactones of phenolic amino carboxylic acids: prodrugs for iron chelation” (J Med Chem, 1986)

How the values were obtained:
[1] = tested on: Mus musculus; assay: BDF1 male mice were administered with 129 mg/kg intraperitoneally and percent change in iron levels was determined in Urine; format: functional; conditions: route intraperitoneal
Summary of the method: (§1)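 Male BDF1 mice made iron-overloaded by transfusion of washed, heat-treated (50 °C, 30 min) canine red cells. Dosing began 2 days after the last transfusion, once daily for 7 days, in distilled water or 2% Polysorbate 80 suspension. Daily group urine was collected. Pooled feces were digested in 1 N HCl (90 °C, 30 min). Liver and spleen were homogenized in saline. Iron was measured by atomic absorption and expressed as % change vs transfused controls.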

[2] = tested on: Mus musculus; assay: BDF1 male mice were administered with 129 mg/kg intraperitoneally and percent change in iron levels was determined in Liver; format: functional; conditions: route intraperitoneal; summary of the method: as §1
[3] = tested on: Mus musculus; assay: BDF1 male mice were administered with 129 mg/kg intraperitoneally and number of survivors was determined out 10 tested; format: functional; conditions: route intraperitoneal
Summary of the method: (§2)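 Male BDF1 mice were iron-loaded by transfusion of canine red cells. The cells were heparinised, washed twice in isotonic saline and heated at 50 °C for 30 min. Dosing started two days after the last transfusion, once daily for 7 consecutive days. Compounds were given in distilled water or as a fine aqueous suspension with Polysorbate 80 (2% final). Toxic signs were recorded daily and survivors counted per group.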

[4] = tested on: Mus musculus; assay: BDF1 male mice were administered with 129 mg/kg intraperitoneally and percent change in iron levels was determined in Spleen; format: functional; conditions: route intraperitoneal; summary of the method: as §1
[5] = tested on: Mus musculus; assay: BDF1 male mice were administered with 129 mg/kg intraperitoneally and percent change in iron levels was determined in Feces; format: functional; conditions: route intraperitoneal; summary of the method: as §1
[6] = tested on: Mus musculus; assay: BDF1 male mice were administered with 300 mg/kg intraperitoneally and percent change in iron levels was determined in Urine; format: functional; conditions: route intraperitoneal
Summary of the method: (§3)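 Male BDF1 mice were hypertransfused with washed, heat-treated (50 °C, 30 min) canine red cells. Starting 2 days after the last transfusion, they received one ip injection daily for 7 days, in distilled water or an aqueous suspension with Polysorbate 80 (2% final). Group urine was collected every 24 h. Feces were digested in 1 N HCl (90 °C, 30 min, triplicate). Liver and spleen were homogenized. Iron was measured by atomic absorption and reported as % change vs transfused controls.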

[7] = tested on: Rattus norvegicus; assay: Percent change in iron levels was determined in feces using iron overload rat model where the route of administration is Intraperitoneal; format: ADME, organism-based; conditions: in vivo, ip
[8] = tested on: Mus musculus; assay: BDF1 male mice were administered with 300 mg/kg intraperitoneally and percent change in iron levels was determined in Feces; format: functional; conditions: route intraperitoneal; summary of the method: as §3
[9] = tested on: Mus musculus; assay: BDF1 male mice were administered with 300 mg/kg intraperitoneally and percent change in iron levels was determined in Spleen; format: functional; conditions: route intraperitoneal; summary of the method: as §3
[10] = tested on: Mus musculus; assay: BDF1 male mice were administered with 300 mg/kg intraperitoneally and number of survivors was determined out of 10 tested; format: functional; conditions: route intraperitoneal; summary of the method: as §2
[11] = Compound was evaluated for lethal dose after intraperitoneal administration using iron overload rat model; format: toxicity, organism-based; conditions: in vivo, ip
[12] = tested on: Mus musculus; assay: BDF1 male mice were administered with 300 mg/kg intraperitoneally and percent change in iron levels was determined in liver; format: functional; conditions: route intraperitoneal; summary of the method: as §3
[13] = tested on: Rattus norvegicus; assay: Percent change in iron levels was determined in urine using iron overload rat model where the route of administration is Peroral; format: ADME, organism-based; conditions: in vivo, po
[14] = tested on: Rattus norvegicus; assay: Percent change in iron levels was determined in feces using iron overload rat model where the route of administration is Peroral; format: ADME, organism-based; conditions: in vivo, po
[15] = tested on: Rattus norvegicus; assay: Percent change in iron levels was determined in urine using iron overload rat model where the route of administration is Intraperitoneal; format: ADME, organism-based; conditions: in vivo, ip
[16] = tested on: Mus musculus; assay: BDF1 male mice were administered with 200 mg/kg intraperitoneally and percent change in iron levels was determined in Urine; format: functional; conditions: route intraperitoneal; summary of the method: as §1
[17] = tested on: Mus musculus; assay: BDF1 male mice were administered with 200 mg/kg intraperitoneally and percent change in iron levels was determined in Spleen; format: functional; conditions: route intraperitoneal; summary of the method: as §1
[18] = tested on: Mus musculus; assay: BDF1 male mice were administered with 200 mg/kg intraperitoneally and percent change in iron levels was determined in Feces; format: functional; conditions: route intraperitoneal; summary of the method: as §1
[19] = tested on: Mus musculus; assay: BDF1 male mice were administered with 100 mg/kg intraperitoneally and percent change in iron levels was determined in Urine; format: functional; conditions: route intraperitoneal; summary of the method: as §1
[20] = tested on: Mus musculus; assay: BDF1 male mice were administered with 100 mg/kg intraperitoneally and percent change in iron levels was determined in Spleen; format: functional; conditions: route intraperitoneal; summary of the method: as §1
[21] = tested on: Mus musculus; assay: BDF1 male mice were administered with 200 mg/kg intraperitoneally and percent change in iron levels was determined in liver; format: functional; conditions: route intraperitoneal; summary of the method: as §1
[22] = tested on: Mus musculus; assay: BDF1 male mice were administered with 100 mg/kg intraperitoneally and number of survivors was determined out of 10 tested; format: functional; conditions: route intraperitoneal; summary of the method: as §2
[23] = tested on: Mus musculus; assay: BDF1 male mice were administered with 100 mg/kg intraperitoneally and percent change in iron levels was determined in Liver; format: functional; conditions: route intraperitoneal; summary of the method: as §1
[24] = tested on: Mus musculus; assay: BDF1 male mice were administered with 200 mg/kg intraperitoneally and number of survivors was determined out of 10 tested; format: functional; conditions: route intraperitoneal; summary of the method: as §2
[25] = tested on: Mus musculus; assay: BDF1 male mice were administered with 100 mg/kg intraperitoneally and percent change in iron levels was determined in Feces; format: functional; conditions: route intraperitoneal; summary of the method: as §1

Work on `O=C([O-])CN(CCN(CC(=O)[O-])c1ccccc1O)c1ccccc1O.[Li+].[Li+]` yielded an Iron change [1] of 28%, an Iron change [2] of -49% and a No. of survivors [3] of 9. It also gave an Iron change [4] of -7% and an Iron change [5] of -38%.
Work on `O=C(O)CN(Cc1ccccc1O)CC(O)CN(CC(=O)O)Cc1ccccc1O` yielded an Iron change [6] of 127%, an Iron change [7] of 255% and an Iron change [8] of -32%. The Iron change [9] was 6%, the No. of survivors [10] was 10 and the LD50 [11] was at least 800 mg/kg. For the same compound, the Iron change [12] was -50%, the Iron change [13] was 30% and the Iron change [14] was 20%. It also gave an Iron change [15] of 118%.
Compound `O=C([O-])CN(CCN(CC(=O)[O-])c1ccccc1O)c1ccccc1O.[Na+].[Na+]` has an Iron change [16] of 143%, an Iron change [17] of 22% and an Iron change [18] of -15%. For the same compound, the Iron change [19] was 106%, the Iron change [20] was 7% and the Iron change [21] was -22%. For the same compound, the No. of survivors [22] was 10, the Iron change [23] was -22% and the No. of survivors [24] was 5. The Iron change [25] was 3%.
